In ChEMBL document CHEMBL4342493, “Design and Optimization of 3'-(Imidazo[1,2-a]pyrazin-3-yl)-[1,1'-biphenyl]-3-carboxamides as Selective DDR1 Inhibitors” (ACS Med Chem Lett, 2020) one finds IC50 data, which are given here for 24 compounds.

Assay [1] concerns the target Epithelial discoidin domain-containing receptor 1 (Homo sapiens, UniProt Q08345). Nature of the assay: Inhibition of recombinant human GST-tagged DDR1 catalytic domain (440 to 876 residues) expressed in baculovirus expression system using Fluorescein-poly GAT as substrate incubated for 1 hr in presence of ATP by LanthaScreen Eu kinase assay. A general note: In TR-FRET formats the signal depends on donor and acceptor labels being close together.

For assay [2], the target named is T1, Discoidin domain-containing receptor 2 (Homo sapiens, UniProt Q16832).
T1 sequence (Q16832 whole entry): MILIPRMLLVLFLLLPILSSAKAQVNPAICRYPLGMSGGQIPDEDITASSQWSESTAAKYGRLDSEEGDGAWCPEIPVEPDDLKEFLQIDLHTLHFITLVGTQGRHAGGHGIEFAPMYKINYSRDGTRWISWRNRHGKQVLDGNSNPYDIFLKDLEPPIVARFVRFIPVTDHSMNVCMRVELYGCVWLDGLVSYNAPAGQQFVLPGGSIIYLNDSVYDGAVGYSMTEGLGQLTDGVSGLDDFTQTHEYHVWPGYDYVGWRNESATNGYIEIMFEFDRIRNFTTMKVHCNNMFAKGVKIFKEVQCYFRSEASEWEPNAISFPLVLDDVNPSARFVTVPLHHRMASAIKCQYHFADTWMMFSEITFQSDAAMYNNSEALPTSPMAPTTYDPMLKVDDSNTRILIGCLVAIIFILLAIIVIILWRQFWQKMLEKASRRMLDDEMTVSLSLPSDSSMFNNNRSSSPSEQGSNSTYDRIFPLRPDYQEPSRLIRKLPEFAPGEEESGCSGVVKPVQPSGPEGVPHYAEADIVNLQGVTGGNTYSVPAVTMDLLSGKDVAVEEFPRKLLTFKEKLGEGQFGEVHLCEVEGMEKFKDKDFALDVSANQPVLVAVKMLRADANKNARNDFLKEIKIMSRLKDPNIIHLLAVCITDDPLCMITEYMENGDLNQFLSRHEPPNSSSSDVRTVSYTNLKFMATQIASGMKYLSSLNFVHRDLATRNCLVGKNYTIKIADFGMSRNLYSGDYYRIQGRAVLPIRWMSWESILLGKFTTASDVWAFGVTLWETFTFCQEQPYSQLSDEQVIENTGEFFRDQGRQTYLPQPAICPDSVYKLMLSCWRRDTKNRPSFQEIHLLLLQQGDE
As to the kind of experiment: Inhibition of recombinant human GST-tagged DDR2 cytoplasmic domain (427 to 855 residues) expressed in baculovirus expression system using Fluorescein-poly GAT as substrate incubated for 1 hr in presence of ATP by LanthaScreen Eu kinase assay. Summed up:
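LanthaScreen Eu kinase assay for DDR2; IC50 values are means of three independent experiments, variations <20%.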

A further assay concerns the target Bcr/Abl fusion protein (Homo sapiens, UniProt P00519). Nature of the assay: Inhibition of human recombinant full length His-tagged Bcr-Abl expressed in baculovirus expression system using tyrosine-2 peptide as substrate after 1 hr in presence of […] ATP by FRET based Z'-LYTE assay. Summed up:
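FRET-based Z′-Lyte kinase assay for Bcr-Abl; IC50 values are means of three independent experiments, variations <20%.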

The target in assay [3] is Mast/stem cell growth factor receptor Kit (Homo sapiens, UniProt P10721). Nature of the assay: Inhibition of human recombinant His-tagged c-Kit cytoplasmic domain (544 to 976 residues) expressed in baculovirus expression system using Ser/Thr 6 peptide as substrate after 1 hr in presence of 300 uM ATP by FRET based Z'-LYTE assay.
Mast/stem cell growth factor receptor Kit, sequence (P10721 whole entry, the tested form may be a part): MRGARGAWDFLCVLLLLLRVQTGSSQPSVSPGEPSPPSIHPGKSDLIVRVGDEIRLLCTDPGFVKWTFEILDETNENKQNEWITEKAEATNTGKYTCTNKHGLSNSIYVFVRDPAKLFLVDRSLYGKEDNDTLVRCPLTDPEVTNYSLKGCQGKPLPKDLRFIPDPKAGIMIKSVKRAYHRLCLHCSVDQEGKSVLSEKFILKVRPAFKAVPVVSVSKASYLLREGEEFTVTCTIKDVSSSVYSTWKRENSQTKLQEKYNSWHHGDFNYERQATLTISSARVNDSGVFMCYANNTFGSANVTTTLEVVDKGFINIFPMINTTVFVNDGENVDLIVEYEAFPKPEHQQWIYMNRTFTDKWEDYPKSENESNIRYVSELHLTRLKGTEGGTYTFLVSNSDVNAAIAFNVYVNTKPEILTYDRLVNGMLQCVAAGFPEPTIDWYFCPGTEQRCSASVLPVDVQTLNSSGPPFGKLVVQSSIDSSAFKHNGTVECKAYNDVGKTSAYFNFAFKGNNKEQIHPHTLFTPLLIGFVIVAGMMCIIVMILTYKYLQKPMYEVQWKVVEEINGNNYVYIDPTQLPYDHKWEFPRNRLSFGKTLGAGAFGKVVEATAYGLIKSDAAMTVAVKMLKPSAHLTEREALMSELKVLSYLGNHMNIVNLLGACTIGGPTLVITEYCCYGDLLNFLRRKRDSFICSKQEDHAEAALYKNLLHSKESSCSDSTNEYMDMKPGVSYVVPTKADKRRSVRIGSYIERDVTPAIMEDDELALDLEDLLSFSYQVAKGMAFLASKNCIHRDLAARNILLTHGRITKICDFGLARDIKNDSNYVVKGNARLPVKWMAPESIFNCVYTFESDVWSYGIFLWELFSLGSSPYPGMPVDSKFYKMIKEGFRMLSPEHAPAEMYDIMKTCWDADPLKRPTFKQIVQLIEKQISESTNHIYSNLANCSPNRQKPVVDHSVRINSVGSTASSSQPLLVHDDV

Bcr/Abl fusion protein, sequence (P00519 whole entry, the tested form may be a part): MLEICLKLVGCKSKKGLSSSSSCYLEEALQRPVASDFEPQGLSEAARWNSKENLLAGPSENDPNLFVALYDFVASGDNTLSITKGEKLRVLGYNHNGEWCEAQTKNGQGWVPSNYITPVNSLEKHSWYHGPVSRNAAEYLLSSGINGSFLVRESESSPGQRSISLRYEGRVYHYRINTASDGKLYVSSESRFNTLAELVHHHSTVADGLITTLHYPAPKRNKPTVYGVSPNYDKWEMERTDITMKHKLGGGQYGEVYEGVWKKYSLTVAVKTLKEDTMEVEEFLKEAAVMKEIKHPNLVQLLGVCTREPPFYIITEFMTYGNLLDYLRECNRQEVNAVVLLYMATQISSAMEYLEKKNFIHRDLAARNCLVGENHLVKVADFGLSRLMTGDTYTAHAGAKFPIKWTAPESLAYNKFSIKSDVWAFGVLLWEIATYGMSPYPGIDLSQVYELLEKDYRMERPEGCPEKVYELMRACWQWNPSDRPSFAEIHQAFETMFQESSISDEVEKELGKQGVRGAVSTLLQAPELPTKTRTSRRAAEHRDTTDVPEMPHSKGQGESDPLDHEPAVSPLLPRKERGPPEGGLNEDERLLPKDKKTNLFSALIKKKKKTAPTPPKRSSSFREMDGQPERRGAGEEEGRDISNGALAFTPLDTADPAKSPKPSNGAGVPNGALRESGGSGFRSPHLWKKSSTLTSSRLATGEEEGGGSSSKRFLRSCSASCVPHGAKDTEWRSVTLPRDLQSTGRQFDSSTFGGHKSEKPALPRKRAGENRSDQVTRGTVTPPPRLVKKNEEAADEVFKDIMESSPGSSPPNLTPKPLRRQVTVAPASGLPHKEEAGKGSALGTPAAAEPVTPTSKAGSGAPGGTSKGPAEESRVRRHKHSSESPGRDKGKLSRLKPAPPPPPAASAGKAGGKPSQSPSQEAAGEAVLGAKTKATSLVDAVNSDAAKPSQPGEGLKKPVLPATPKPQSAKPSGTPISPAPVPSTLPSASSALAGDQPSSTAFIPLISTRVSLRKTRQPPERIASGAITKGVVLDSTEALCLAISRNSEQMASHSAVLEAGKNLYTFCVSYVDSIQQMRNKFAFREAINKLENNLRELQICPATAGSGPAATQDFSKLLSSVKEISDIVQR
Bcr/Abl fusion protein, sequence (P11274 whole entry, further chain, the tested form may be a part): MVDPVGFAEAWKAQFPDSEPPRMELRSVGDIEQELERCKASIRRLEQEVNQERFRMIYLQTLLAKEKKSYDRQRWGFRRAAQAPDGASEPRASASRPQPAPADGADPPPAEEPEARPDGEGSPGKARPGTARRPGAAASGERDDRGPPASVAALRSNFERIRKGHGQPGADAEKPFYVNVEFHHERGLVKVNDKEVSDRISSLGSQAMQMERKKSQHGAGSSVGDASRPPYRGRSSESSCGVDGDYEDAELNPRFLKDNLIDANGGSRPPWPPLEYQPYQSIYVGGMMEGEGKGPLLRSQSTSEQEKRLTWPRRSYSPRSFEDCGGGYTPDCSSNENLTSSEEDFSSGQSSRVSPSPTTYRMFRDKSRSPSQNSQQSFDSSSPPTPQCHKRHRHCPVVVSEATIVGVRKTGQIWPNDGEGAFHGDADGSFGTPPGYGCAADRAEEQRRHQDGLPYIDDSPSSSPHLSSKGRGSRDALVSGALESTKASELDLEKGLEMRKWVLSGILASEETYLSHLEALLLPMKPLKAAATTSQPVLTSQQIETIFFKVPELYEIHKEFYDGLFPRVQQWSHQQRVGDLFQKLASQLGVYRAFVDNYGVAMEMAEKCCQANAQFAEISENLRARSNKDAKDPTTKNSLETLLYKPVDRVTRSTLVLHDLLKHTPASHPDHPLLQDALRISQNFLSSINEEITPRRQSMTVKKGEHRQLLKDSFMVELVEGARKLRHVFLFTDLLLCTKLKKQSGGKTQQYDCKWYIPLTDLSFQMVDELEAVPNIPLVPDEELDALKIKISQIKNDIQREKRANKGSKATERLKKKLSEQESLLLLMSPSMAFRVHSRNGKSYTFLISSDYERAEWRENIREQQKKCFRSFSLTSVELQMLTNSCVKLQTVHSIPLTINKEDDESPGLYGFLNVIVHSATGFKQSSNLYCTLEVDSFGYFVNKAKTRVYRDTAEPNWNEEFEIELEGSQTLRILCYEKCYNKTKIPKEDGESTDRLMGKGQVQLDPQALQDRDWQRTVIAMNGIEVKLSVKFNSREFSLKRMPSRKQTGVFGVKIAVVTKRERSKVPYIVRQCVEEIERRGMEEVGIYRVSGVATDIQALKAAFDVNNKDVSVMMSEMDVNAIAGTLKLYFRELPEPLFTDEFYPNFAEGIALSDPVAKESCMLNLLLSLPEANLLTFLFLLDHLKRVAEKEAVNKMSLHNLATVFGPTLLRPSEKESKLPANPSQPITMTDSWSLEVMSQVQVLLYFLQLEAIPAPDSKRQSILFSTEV
Epithelial discoidin domain-containing receptor 1, sequence (Q08345 whole entry, the tested form may be a part): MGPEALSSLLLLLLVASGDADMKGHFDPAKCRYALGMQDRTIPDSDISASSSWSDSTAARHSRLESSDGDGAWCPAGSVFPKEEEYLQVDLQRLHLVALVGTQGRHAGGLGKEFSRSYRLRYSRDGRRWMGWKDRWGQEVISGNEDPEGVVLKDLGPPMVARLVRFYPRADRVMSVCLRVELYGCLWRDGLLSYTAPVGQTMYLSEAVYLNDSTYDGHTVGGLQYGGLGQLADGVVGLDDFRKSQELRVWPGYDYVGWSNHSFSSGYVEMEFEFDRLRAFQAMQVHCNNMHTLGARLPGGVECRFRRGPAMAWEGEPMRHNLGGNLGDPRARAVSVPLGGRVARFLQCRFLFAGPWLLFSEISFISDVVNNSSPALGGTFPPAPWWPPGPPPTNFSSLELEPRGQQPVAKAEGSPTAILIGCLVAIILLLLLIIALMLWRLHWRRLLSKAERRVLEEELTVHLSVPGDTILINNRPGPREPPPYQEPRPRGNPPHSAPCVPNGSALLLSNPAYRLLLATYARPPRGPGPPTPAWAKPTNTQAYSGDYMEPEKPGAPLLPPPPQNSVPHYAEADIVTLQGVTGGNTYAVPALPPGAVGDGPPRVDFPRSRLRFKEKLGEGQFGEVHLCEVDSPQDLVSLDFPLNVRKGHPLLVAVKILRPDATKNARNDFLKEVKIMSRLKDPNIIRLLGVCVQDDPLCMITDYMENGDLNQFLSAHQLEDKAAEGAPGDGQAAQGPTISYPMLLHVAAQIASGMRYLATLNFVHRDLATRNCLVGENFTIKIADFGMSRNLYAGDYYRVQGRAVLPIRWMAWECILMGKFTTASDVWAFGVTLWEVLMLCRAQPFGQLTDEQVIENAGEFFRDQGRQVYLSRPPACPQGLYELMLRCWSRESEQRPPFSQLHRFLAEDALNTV

As usually defined, the IC50 is the concentration at which inhibition is half-maximal. Take `CCc1ccc(C(=O)Nc2cc(CN3CCN(C)CC3)cc(C(F)(F)F)c2)cc1-c1cccc(-c2cnc3cnccn23)c1`: the IC50 in assay [1] was 8.7 to 9.6 nM; in assay [2] it was 66.1 nM; on Bcr/Abl fusion protein it was 0.437 µM; in assay [3], 0.62 µM.

For `CCc1ccc(C(=O)Nc2cccc(C(F)(F)F)c2)cc1-c1cccc(-c2cnc3cnccn23)c1`, the concentration for half-maximal inhibition (IC50) was 10.4 nM in assay [1], 725 nM in assay [2], 2.22 µM on Bcr/Abl fusion protein and 2.92 µM in assay [3].

For the compound `CCc1ccc(C(=O)Nc2cccc(C(F)(F)F)c2F)cc1-c1cc(C)cc(-c2cnc3cnccn23)c1`, the IC50 in assay [1] is 73.8 nM; in assay [2], over 5000 nM; at Bcr/Abl fusion protein, over 10 µM; in assay [3], over 10 µM.

Regarding `CCc1ccc(C(=O)Nc2cc(C(F)(F)F)ccc2F)cc1-c1cc(C)cc(-c2cnc3cnccn23)c1`, the IC50 in assay [1] was 36.5 nM; in assay [2] it was over 5000 nM; at Bcr/Abl fusion protein, over 10 µM; in assay [3], over 10 µM.

For `CCc1ccc(C(=O)Nc2cccc(CN3CCN(C)CC3)c2)cc1-c1cccc(-c2cnc3cnccn23)c1`, the IC50 in assay [1] was 357 nM; in assay [2], over 10000 nM; on Bcr/Abl fusion protein, 0.989 µM; in assay [3], 4.93 µM.

Turning to `CCc1ccc(C(=O)Nc2cccc(C(F)(F)F)c2)cc1-c1cc(-c2cnc3cnccn23)ccc1C`, the IC50 in assay [1] was 63.7 nM; in assay [2], 610 nM; on Bcr/Abl fusion protein, 1.45 µM; in assay [3], over 10 µM.

For the compound `CCc1ccc(C(=O)Nc2cccc(C(F)(F)F)c2)cc1-c1cc(F)cc(-c2cnc3cnccn23)c1`, the IC50 in assay [1] is 30.3 nM; in assay [2] it was 1330 nM; at Bcr/Abl fusion protein it was 5.34 µM; in assay [3], 6.59 µM.

As for `CCc1ccc(C(=O)Nc2cc(CN3CCN(C)CC3)cc(C(F)(F)F)c2)cc1-c1cccc(-c2cnc3ccnn3c2)c1`, the IC50 was 359 nM in assay [1], 197 nM in assay [2], over 10 µM at Bcr/Abl fusion protein and over 10 µM in assay [3].

Consider `CCc1ccc(C(=O)Nc2cccc(C(F)(F)F)c2)cc1-c1cc(C)cc(-c2cnc3cnccn23)c1`, for which the IC50 was 22.5 nM in assay [1], 1730 nM in assay [2], over 10 µM on Bcr/Abl fusion protein and over 10 µM in assay [3].

Consider `CCc1ccc(C(=O)Nc2cccc(C(F)(F)F)c2)cc1-c1cc(C#N)cc(-c2cnc3cnccn23)c1`, for which the IC50 in assay [1] is 15.6 nM; in assay [2] it was 947 nM; at Bcr/Abl fusion protein it was 5.64 µM; in assay [3], 3.72 µM.

`CCc1cc(-c2cc(C(=O)Nc3cccc(C(F)(F)F)c3)ccc2CC)cc(-c2cnc3cnccn23)c1`: the IC50 in assay [1] is 42.3 nM; in assay [2], 3230 nM; on Bcr/Abl fusion protein, over 10 µM; in assay [3], over 10 µM.

Take `CCc1ccc(C(=O)Nc2cccc(C(F)(F)F)c2)cc1-c1cc(OC)cc(-c2cnc3cnccn23)c1`: the IC50 in assay [1] came out at 16.5 nM; in assay [2], 1020 nM; on Bcr/Abl fusion protein it was 3.7 µM; in assay [3], 4.99 µM.

In the case of `CC(C)c1ccc(C(=O)Nc2cccc(C(F)(F)F)c2)cc1-c1cccc(-c2cnc3cnccn23)c1`, the IC50 in assay [1] was 1260 nM; in assay [2], over 10000 nM; on Bcr/Abl fusion protein, over 10 µM; in assay [3], 1.69 µM.

With `CCc1ccc(C(=O)Nc2ccccc2)cc1-c1cccc(-c2cnc3cnccn23)c1`, the IC50 in assay [1] was 4850 nM; in assay [2], over 10000 nM; at Bcr/Abl fusion protein, 5.12 µM; in assay [3], 8.99 µM.

As for `Cc1ccc(C(=O)Nc2cccc(C(F)(F)F)c2)cc1-c1cccc(-c2cnc3cnccn23)c1`, the half-maximal inhibitory concentration (IC50) in assay [1] amounted to 9.2 nM; in assay [2] it was 135 nM; on Bcr/Abl fusion protein, 0.237 µM; in assay [3] it was 0.0724 µM.

On to `CCc1ccc(C(=O)Nc2cccc(C(F)(F)F)c2)cc1-c1ccc(C)c(-c2cnc3cnccn23)c1`, for which the concentration for half-maximal inhibition (IC50) in assay [1] was 108 nM; in assay [2], over 10000 nM; on Bcr/Abl fusion protein it was over 10 µM; in assay [3], over 10 µM.

For the compound `CCc1ccc(C(=O)Nc2ccc(C(F)(F)F)cc2)cc1-c1cccc(-c2cnc3cnccn23)c1`, the IC50 in assay [1] was 1300 nM; in assay [2], over 10000 nM; on Bcr/Abl fusion protein, 4.99 µM; in assay [3], 3.98 µM.

Turning to `CCc1ccc(C(=O)Nc2ccc(F)c(C(F)(F)F)c2)cc1-c1cc(C)cc(-c2cnc3cnccn23)c1`, the IC50 in assay [1] is 55.6 nM; in assay [2], over 5000 nM; at Bcr/Abl fusion protein, over 10 µM; in assay [3], over 10 µM.

Regarding `CCc1ccc(C(=O)Nc2cccc(C(F)(F)F)c2)cc1-c1cc(Cl)cc(-c2cnc3cnccn23)c1`, the IC50 in assay [1] was 21.3 nM; in assay [2], 1080 nM; at Bcr/Abl fusion protein, over 10 µM; in assay [3], 8.41 µM.

`CCc1ccc(C(=O)Nc2cccc(C(F)(F)F)c2)cc1-c1cc(-c2cnc3cnccn23)cc(C(C)(C)C)c1`: the IC50 in assay [1] was 92 nM; in assay [2] it was over 10000 nM; on Bcr/Abl fusion protein, over 10 µM; in assay [3], over 10 µM.

With `CCc1ccc(C(=O)Nc2cccc(C(F)(F)F)c2)cc1-c1cccc(-c2cnc3cnccn23)c1C`, the half-maximal inhibitory concentration (IC50) in assay [1] was found to be 30.1 nM; in assay [2], 663 nM; at Bcr/Abl fusion protein, 1.81 µM; in assay [3], 5.98 µM.

For the compound `CCc1ccc(C(=O)Nc2cccc(C(F)(F)F)c2)cc1-c1cc(-c2cnc3cnccn23)cc(C(C)C)c1`, the IC50 in assay [1] was 66.9 nM; in assay [2], 2630 nM; on Bcr/Abl fusion protein, over 10 µM; in assay [3] it was over 10 µM.

In the case of `CCc1ccc(C(=O)Nc2cc(CN3CCN(C)CC3)cc(C(F)(F)F)c2)cc1C#Cc1cnc2ccnn2c1`, in assay [3], the IC50 is over 10 µM.

On to `CCc1ccc(C(=O)Nc2ccccc2C(F)(F)F)cc1-c1cccc(-c2cnc3cnccn23)c1`, for which the IC50 in assay [1] was 4880 nM; in assay [2] it was over 10000 nM; on Bcr/Abl fusion protein it was over 10 µM; in assay [3], over 10 µM.
